Laboratory results as given in ChEMBL document CHEMBL1240360, “TMC278, a next-generation nonnucleoside reverse transcriptase inhibitor (NNRTI), active against wild-type and NNRTI-resistant HIV-1” (Antimicrob Agents Chemother, 2010).

Legend:
[1] = tested on: Human immunodeficiency virus 1; assay: Antiviral activity against Human immunodeficiency virus 1 subtype D infected in human MT4 cells assessed as reduction in virus induced cytopathicity; format: functional, organism-based
In short: (§1)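 Recombinant viruses were made by recombining patient-derived HIV-1 RT-PR sequences into an RT-PR-deleted HXB2 proviral clone transfected into MT4 cells. Subtype was assigned from PR/RT sequence by Smith-Waterman alignment to HXB2. MT4 cells (1.5 × 10^5/ml) were infected at MOI 0.01 with serially diluted compound for 5 days at 37°C. Viability was read by MTT and EC50 derived.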

[2] = tested on: Human immunodeficiency virus 1; assay: Antiviral activity against Human immunodeficiency virus 1 subtype AG infected in human MT4 cells assessed as reduction in virus induced cytopathicity; format: functional, organism-based; in short: as §1
[3] = tested on: Human immunodeficiency virus 1; assay: Antiviral activity against Human immunodeficiency virus 1 subtype F isolate 93BR019 infected in human PBMC cells by cell based assay; settings: Human immunodeficiency virus 1, subtype F isolate 93BR019, PBMC
[4] = tested on: Human immunodeficiency virus 1; assay: Antiviral activity against Human immunodeficiency virus 1 subtype E isolate CMU08 infected in human PBMC cells by cell based assay; settings: Human immunodeficiency virus 1, subtype E isolate CMU08, PBMC
[5] = tested on: Human immunodeficiency virus 1; assay: Antiviral activity against Human immunodeficiency virus 1 subtype F isolate 93BR029 infected in human PBMC cells by cell based assay; settings: Human immunodeficiency virus 1, subtype F isolate 93BR029, PBMC
[6] = tested on: Human immunodeficiency virus 1; assay: Antiviral activity against Human immunodeficiency virus 1 group M subtype A1 assessed as days to viral replication breakthrough at 10 nM by cell based assay; format: functional
[7] = tested on: Human immunodeficiency virus 1; assay: Antiviral activity against Human immunodeficiency virus 1 subtype D isolate 92UG024 infected in human PBMC cells by cell based assay; settings: Human immunodeficiency virus 1, subtype D 92UG024, PBMC
[8] = tested on: Human immunodeficiency virus 1; assay: Antiviral activity against Human immunodeficiency virus 1 subtype A isolate 92UG037 infected in human PBMC cells by cell based assay; settings: Human immunodeficiency virus 1, subtype A isolate 92UG037, PBMC
[9] = tested on: Human immunodeficiency virus 1; assay: Antiviral activity against Human immunodeficiency virus 1 subtype O misolate BCF01 infected in human PBMC cells by cell based assay; settings: Human immunodeficiency virus 1, subtype O isolate BCF01, PBMC
[10] = tested on: Human immunodeficiency virus 1; assay: Antiviral activity against Human immunodeficiency virus 1 subtype O isolate BCF03 infected in human PBMC cells by cell based assay; settings: Human immunodeficiency virus 1, subtype O isolate BCF03, PBMC
[11] = tested on: Human immunodeficiency virus 1; assay: Antiviral activity against Human immunodeficiency virus 1 3B infected in human MT4 cells assessed as reduction in virus induced cytopathicity; format: functional, organism-based
In short: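 MT4 cells (1.5 × 10^5/ml) infected with HIV-1 IIIB at MOI 0.01 and added to serially diluted compound. Cultures incubated 5 days at 37°C under 5% CO2. Cell viability, as protection from virus-induced killing, read by MTT tetrazolium colorimetry. EC50 reported as median with first to third quartiles over n experiments.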

[12] = tested on: Human immunodeficiency virus 1; assay: Antiviral activity against Human immunodeficiency virus 1 group M subtype BG assessed as days to viral replication breakthrough at 40 nM by cell based assay; format: functional
[13] = tested on: Human immunodeficiency virus 1; assay: Antiviral activity against Human immunodeficiency virus 1 group M subtype BG assessed as days to viral replication breakthrough at 10 nM by cell based assay; format: functional
[14] = tested on: Human immunodeficiency virus 1; assay: Antiviral activity against Human immunodeficiency virus 1 group M subtype AG assessed as days f for viral replication at 200 nM by cell based assay; format: functional
[15] = tested on: Human immunodeficiency virus 1; assay: Antiviral activity against Human immunodeficiency virus 1 group M subtype G assessed as days to viral replication breakthrough at 200 nM by cell based assay; format: functional
[16] = tested on: Human immunodeficiency virus 1; assay: Antiviral activity against Human immunodeficiency virus 1 subtype A1 infected in human MT4 cells assessed as reduction in virus induced cytopathicity; format: functional, organism-based; settings: Human immunodeficiency virus 1, subtype A1, MT4; in short: as §1
[17] = tested on: Human immunodeficiency virus 1; assay: Antiviral activity against Human immunodeficiency virus 1 subtype C isolate 92BR025 infected in human PBMC cells by cell based assay; settings: Human immunodeficiency virus 1, subtype C isolate 92BR025, PBMC
[18] = tested on: Human immunodeficiency virus 1; assay: Antiviral activity against Human immunodeficiency virus 1 group M subtype F1 assessed as days to viral replication breakthrough at 200 nM by cell based assay; format: functional
[19] = tested on: Human immunodeficiency virus 1; assay: Antiviral activity against Human immunodeficiency virus 1 group M subtype C assessed as days to viral replication breakthrough at 10 nM by cell based assay; format: functional
[20] = tested on: Human immunodeficiency virus 1; assay: Antiviral activity against Human immunodeficiency virus 1 group M subtype F1 assessed as days to viral replication breakthrough at 10 nM by cell based assay; format: functional
[21] = tested on: Human immunodeficiency virus 1; assay: Antiviral activity against Human immunodeficiency virus 1 group M subtype B assessed as days to viral replication breakthrough at 40 nM by cell based assay; format: functional
[22] = tested on: Human immunodeficiency virus 1; assay: Antiviral activity against Human immunodeficiency virus 1 group M subtype AE assessed as days to viral replication breakthrough at 40 nM by cell based assay; format: functional
[23] = tested on: Human immunodeficiency virus 1; assay: Antiviral activity against Human immunodeficiency virus 1 subtype A isolate 92RW020 infected in human PBMC cells by cell based assay; settings: Human immunodeficiency virus 1, subtype A isolate 92RW020, PBMC
[24] = tested on: Human immunodeficiency virus 1; assay: Antiviral activity against Human immunodeficiency virus 1 group M subtype G assessed as days to viral replication breakthrough at 10 nM by cell based assay; format: functional
[25] = tested on: Human immunodeficiency virus 1; assay: Antiviral activity against Human immunodeficiency virus 1 group M subtype BG assessed as days to viral replication breakthrough at 200 nM by cell based assay; format: functional
[26] = tested on: Human immunodeficiency virus 1; assay: Antiviral activity against Human immunodeficiency virus 1 group M subtype D assessed as days to viral replication breakthrough at 40 nM by cell based assay; format: functional
[27] = tested on: Human immunodeficiency virus 1; assay: Antiviral activity against Human immunodeficiency virus 1 group M subtype A1 assessed as days to viral replication breakthrough at 200 nM by cell based assay; format: functional
[28] = tested on: Human immunodeficiency virus 1; assay: Antiviral activity against Human immunodeficiency virus 1 subtype AE infected in human MT4 cells assessed as reduction in virus induced cytopathicity; format: functional, organism-based; in short: as §1
[29] = tested on: Human immunodeficiency virus 1; assay: Antiviral activity against Human immunodeficiency virus 1 subtype B isolate 93BR021 infected in human PBMC cells by cell based assay; settings: Human immunodeficiency virus 1, subtype B isolate 93BR021, PBMC
[30] = tested on: Human immunodeficiency virus 1; assay: Antiviral activity against Human immunodeficiency virus 1 subtype G infected in human MT4 cells assessed as reduction in virus induced cytopathicity; format: functional, organism-based; in short: as §1
[31] = tested on: Human immunodeficiency virus 1; assay: Antiviral activity against Human immunodeficiency virus 1 group M subtype H assessed as days to viral replication breakthrough at 200 nM by cell based assay; format: functional
[32] = tested on: Human immunodeficiency virus 1; assay: Antiviral activity against Human immunodeficiency virus 1 group M subtype D assessed as days to viral replication breakthrough at 200 nM by cell based assay; format: functional
[33] = tested on: MT4; assay: Cytotoxicity against human MT4 cells by cell based assay
In short: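 Cytotoxicity in MT4 cells from cell-based assays gave a 50% cytotoxic concentration, reported as a median with first- to third-quartile values over the stated number of experiments.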

[34] = tested on: Human immunodeficiency virus 1; assay: Antiviral activity against Human immunodeficiency virus 1 subtype B isolate JR-CSF infected in human PBMC cells by cell based assay
[35] = tested on: Human immunodeficiency virus 1; assay: Antiviral activity against Human immunodeficiency virus 1 subtype E isolate 92TH006 infected in human PBMC cells by cell based assay; settings: Human immunodeficiency virus 1, subtype E 92TH006, PBMC
[36] = tested on: Human immunodeficiency virus 1; assay: Antiviral activity against Human immunodeficiency virus 1 subtype A isolate 92UG029 infected in human PBMC cells by cell based assay; settings: Human immunodeficiency virus 1, subtype A isolate 92UG029, PBMC

Q: What does the source list for Cc1cc(/C=C/C#N)cc(C)c1Nc1ccnc(Nc2ccc(C#N)cc2)n1 [RILPIVIRINE]?
A: EC50 [1]: 0.3 nM; EC50 [2]: 0.13 nM; EC50 [3]: 0.95 nM; EC50 [4]: 1.01 nM; EC50 [5]: 0.19 nM; Activity [6]: 10 days; EC50 [7]: 0.38 nM; EC50 [8]: 0.24 nM; EC50 [9]: 3.13 nM; EC50 [10]: 8.45 nM; EC50 [11]: 0.73 nM; Activity [12]: 13 days; Activity [13]: 10 days; Activity [14]: > 31 days; Activity [15]: > 31 days; EC50 [16]: 0.44 nM; EC50 [17]: 0.33 nM; Activity [18]: > 31 days; Activity [19]: > 31 days; Activity [20]: > 31 days; Activity [21]: > 31 days; Activity [22]: > 31 days; EC50 [23]: 0.07 nM; Activity [24]: > 31 days; Activity [25]: > 31 days; Activity [26]: > 31 days; Activity [27]: > 31 days; EC50 [28]: 0.21 nM; EC50 [29]: 0.23 nM; EC50 [30]: 0.14 nM; Activity [31]: > 31 days; Activity [32]: > 31 days; Activity [33]: 5.91 µM; EC50 [34]: 0.51 nM; EC50 [35]: 0.08 nM; EC50 [36]: 0.44 nM
